Test results taken from ChEMBL document CHEMBL5724801, “EUbOPEN Chemogenomics Library - Multiplex” (2024).
“And” between values parts separate entries of the source, which are not always exact repeats. Equal values may be shown once.

The molecules below were run on Fibroblast (assay: Multiplex assay against human fibroblast). Conditions: 12 h, 1 µM, compound concentration 1 uM.
Type: toxicity, cell-based
Method in brief: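 Imaging took place on a CQ1 microscope at 37°C and 5% CO2 once compound had been added to live cells stained at seeding with Hoechst33342, BioTracker Green Microtubule Cytoskeleton Dye, MitoTracker Red and Annexin V Alexa Fluor 680. CellPathfinder machine-learning gating classed cells as Hoechst high-intensity objects or normal cells, classed normal cells as having healthy, pyknosed or fragmented nuclei, and classed pyknosed cells as mitotic or apoptotic. Tubulin, mitochondrial-mass and membrane-permeability phenotypes are per cents of the healthy-nucleus cells.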

SMILES | Population Apoptotic (%) | Population Fragmented Nuclei (%) | Population Healthy Nuclei (%) | Population Hoechst High Intensity Objects (%) | Population Membrane Permeable-Phenotype (%) | Population Mitochondria Different-Phenotype (%) | Population Mitotic Cells (%) | Population Normal (%) | Population Pyknosed Nuclei (%) | Population Tubulin-Different-Phenotype (%)
CC(=O)NCC(=O)N1[C@@H]2CC[C@H]1c1ccc(Nc3ncc(C(F)(F)F)c(NC4CCC4)n3)cc12 [PF-03814735] | 14.81% and 22.73% | 12.78% and 6.01% | 72.22% and 81.97% | 0% | 4.62% and 4% | 7.69% and 10.67% | 85.19% and 77.27% | 100% | 15% and 12.02% | 20% and 22.67%
Cn1ncnc1COc1nn2c(-c3cc(F)ccc3F)nnc2cc1C(C)(C)C | 5.08% and 12.9% | 11.68% and 7.25% | 58.38% and 76.68% | 0% | – | 6.09% and 8.11% | 94.92% and 87.1% | 100% | 29.95% and 16.06% | 13.04% and 21.62%

Same assay, conditions: 12 h, 1 µM, compound concentration 1 uM

SMILES | Total Cell Count
CC(=O)NCC(=O)N1[C@@H]2CC[C@H]1c1ccc(Nc3ncc(C(F)(F)F)c(NC4CCC4)n3)cc12 [PF-03814735] | 180 and 183
Cn1ncnc1COc1nn2c(-c3cc(F)ccc3F)nnc2cc1C(C)(C)C | 197 and 193

Same assay, conditions: 12 h, 10 µM, compound concentration 10 uM

SMILES | Population Apoptotic (%) | Population Fragmented Nuclei (%) | Population Healthy Nuclei (%) | Population Hoechst High Intensity Objects (%) | Population Membrane Permeable-Phenotype (%) | Population Mitochondria Different-Phenotype (%) | Population Mitotic Cells (%) | Population Normal (%) | Population Pyknosed Nuclei (%) | Population Tubulin-Different-Phenotype (%)
CC(=O)NCC(=O)N1[C@@H]2CC[C@H]1c1ccc(Nc3ncc(C(F)(F)F)c(NC4CCC4)n3)cc12 [PF-03814735] | 46.51% and 79.49% | 20.25% and 27.83% | 53.37% and 53.77% | 0% | 25.29% and 34.21% | 17.24% and 20.18% | 53.49% and 20.51% | 100% | 26.38% and 18.4% | 36.78% and 78.07%
Cn1ncnc1COc1nn2c(-c3cc(F)ccc3F)nnc2cc1C(C)(C)C | 6.76% and 16.22% | – | 51.12% and 80% | 0% | – | 14.04% and 8.67% | 93.24% and 83.78% | 100% | 33.18% and 15.1% | 35.96% and 51.02%

Same assay, conditions: 12 h, 10 µM, compound concentration 10 uM

SMILES | Total Cell Count
CC(=O)NCC(=O)N1[C@@H]2CC[C@H]1c1ccc(Nc3ncc(C(F)(F)F)c(NC4CCC4)n3)cc12 [PF-03814735] | 163 and 212
Cn1ncnc1COc1nn2c(-c3cc(F)ccc3F)nnc2cc1C(C)(C)C | 223 and 245

Same assay, conditions: 24 h, 1 µM, compound concentration 1 uM

SMILES | Population Apoptotic (%) | Population Fragmented Nuclei (%) | Population Healthy Nuclei (%) | Population Hoechst High Intensity Objects (%) | Population Membrane Permeable-Phenotype (%) | Population Mitochondria Different-Phenotype (%) | Population Mitotic Cells (%) | Population Normal (%) | Population Pyknosed Nuclei (%) | Population Tubulin-Different-Phenotype (%)
CC(=O)NCC(=O)N1[C@@H]2CC[C@H]1c1ccc(Nc3ncc(C(F)(F)F)c(NC4CCC4)n3)cc12 [PF-03814735] | 18.18% and 31.25% | 18.48% and 9.2% | 75.54% and 81.61% | 0% | 9.35% and 5.63% | 5.76% and 6.34% | 81.82% and 68.75% | 100% | 5.98% and 9.2% | 17.99% and 28.87%
Cn1ncnc1COc1nn2c(-c3cc(F)ccc3F)nnc2cc1C(C)(C)C | – | 8.72% and 5.03% | 67.89% and 83.42% | 0% | – | 1.35% and 7.23% | 94.12% and 60.87% | 100% | 23.39% and 11.56% | 10.14% and 19.28%

Same assay, conditions: 24 h, 1 µM, compound concentration 1 uM

SMILES | Total Cell Count
CC(=O)NCC(=O)N1[C@@H]2CC[C@H]1c1ccc(Nc3ncc(C(F)(F)F)c(NC4CCC4)n3)cc12 [PF-03814735] | 184 and 174
Cn1ncnc1COc1nn2c(-c3cc(F)ccc3F)nnc2cc1C(C)(C)C | 218 and 199

Same assay, conditions: 24 h, 10 µM, compound concentration 10 uM

SMILES | Population Apoptotic (%) | Population Fragmented Nuclei (%) | Population Healthy Nuclei (%) | Population Hoechst High Intensity Objects (%) | Population Normal (%) | Population Pyknosed Nuclei (%) | Population Tubulin-Different-Phenotype (%) | Total Cell Count | Population Mitochondria Different-Phenotype (%) | Population Mitotic Cells (%)
CC(=O)NCC(=O)N1[C@@H]2CC[C@H]1c1ccc(Nc3ncc(C(F)(F)F)c(NC4CCC4)n3)cc12 [PF-03814735] | 39.13% and 90.32% | 24.36% and 32.26% | 46.15% and 39.17% | 0% | 100% | 29.49% and 28.57% | 31.94% and 67.06% | 156 and 217 | – | –
Cn1ncnc1COc1nn2c(-c3cc(F)ccc3F)nnc2cc1C(C)(C)C | 13.24% and 17.24% | 8.07% and 9.51% | 61.43% and 79.47% | 0% | 100% | 30.49% and 11.03% | 45.99% and 56.46% | 223 and 263 | 11.68% and 10.05% | 86.76% and 82.76%

Same assay, conditions: 48 h, 1 µM, compound concentration 1 uM

SMILES | Population Fragmented Nuclei (%) | Population Healthy Nuclei (%) | Population Hoechst High Intensity Objects (%) | Population Membrane Permeable-Phenotype (%) | Population Normal (%) | Population Pyknosed Nuclei (%) | Population Tubulin-Different-Phenotype (%) | Total Cell Count | Population Mitochondria Different-Phenotype (%) | Population Mitotic Cells (%)
CC(=O)NCC(=O)N1[C@@H]2CC[C@H]1c1ccc(Nc3ncc(C(F)(F)F)c(NC4CCC4)n3)cc12 [PF-03814735] | 18.54% and 6.41% | 75.28% and 89.74% | 0% | 1.49% and 7.14% | 100% | 6.18% and 3.85% | 14.18% and 30.71% | 178 and 156 | – | –
Cn1ncnc1COc1nn2c(-c3cc(F)ccc3F)nnc2cc1C(C)(C)C | 7.91% and 5.24% | 84.58% and 83.81% | 0% | – | 100% | 7.51% and 10.95% | – | 253 and 210 | 12.15% and 3.41% | 68.42% and 91.3%

Same assay, conditions: 48 h, 10 µM, compound concentration 10 uM

SMILES | Population Apoptotic (%) | Population Fragmented Nuclei (%) | Population Healthy Nuclei (%) | Population Hoechst High Intensity Objects (%) | Population Mitochondria Different-Phenotype (%) | Population Normal (%) | Population Pyknosed Nuclei (%) | Total Cell Count | Population Mitotic Cells (%) | Population Tubulin-Different-Phenotype (%)
CC(=O)NCC(=O)N1[C@@H]2CC[C@H]1c1ccc(Nc3ncc(C(F)(F)F)c(NC4CCC4)n3)cc12 [PF-03814735] | 36.84% and 83.78% | 23.6% and 31.34% | 64.6% and 51.61% | 0% | 26.92% and 25% | 100% | 11.8% and 17.05% | 161 and 217 | – | –
Cn1ncnc1COc1nn2c(-c3cc(F)ccc3F)nnc2cc1C(C)(C)C | 23.08% and 30.77% | 10.08% and 8.8% | 78.99% and 86% | 0% | 8.51% and 7.44% | 100% | 10.92% and 5.2% | 238 and 250 | 76.92% and 69.23% | 38.3% and 59.07%
